We go through 26 molecules from ChEMBL document CHEMBL5335790, “Design, synthesis and biological evaluation of novel 2,4-thiazolidinedione derivatives able to target the human BAG3 protein” (Eur J Med Chem, 2023).

The subject of one data set is RS4-11. Briefly: Antiproliferative activity against human RS4-11 cells assessed as cell growth inhibition incubated for 72 hrs by resazurin dye based analysis. The format is functional. The essentials:
(§1)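 Cells seeded at 2000/well, treated 24 h later with compounds in a 6-point 2-fold dose series, duplicate wells, two independent experiments. After 72 h, resazurin was added at 44 µM final for 3 h at 37 °C and fluorescence was read at 590 nm. Viability was normalized to 1 µM bortezomib (positive) and 0.5% DMSO (negative) controls. GI50 is the mean ± SEM of dose-response curves.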

Another data set relates to A549. The data set is described as follows: Antiproliferative activity against human A549 cells assessed as cell growth inhibition incubated for 72 hrs by resazurin dye based analysis. The format is functional. In a few lines:
as §1
(The colour change of resazurin is a common sign of viable cells or microbes.)

The subject of the next data set is HD-MB03. Briefly: Antiproliferative activity against human HD-MB03 cells assessed as cell growth inhibition incubated for 72 hrs by resazurin dye based analysis. The format is functional. The essentials:
as §1

Data set [1] deals with T1, BAG family molecular chaperone regulator 3 (Homo sapiens, UniProt O95817). Briefly: Binding affinity to CM4 sensorchip immobilized C-terminal His tagged human BAG3 transfected in HEK293T cells assessed as binding capacity at 50 uM by SPR analysis. In a few lines: (§2)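 SPR screen on BAG3-His amine-coupled to a CM4 chip at 60 µg/mL in pH 2.8 acetate. Compound at 50 µM in PBS with 5% DMSO and 0.05% P20 was injected for 90 s at 30 µL/min, then washed. Chip regenerated with 10 mM glycine pH 3. Bound RU read at equilibrium against a void flow cell; 3–10 repeats, mean ± SEM.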
T1 sequence (O95817 whole entry): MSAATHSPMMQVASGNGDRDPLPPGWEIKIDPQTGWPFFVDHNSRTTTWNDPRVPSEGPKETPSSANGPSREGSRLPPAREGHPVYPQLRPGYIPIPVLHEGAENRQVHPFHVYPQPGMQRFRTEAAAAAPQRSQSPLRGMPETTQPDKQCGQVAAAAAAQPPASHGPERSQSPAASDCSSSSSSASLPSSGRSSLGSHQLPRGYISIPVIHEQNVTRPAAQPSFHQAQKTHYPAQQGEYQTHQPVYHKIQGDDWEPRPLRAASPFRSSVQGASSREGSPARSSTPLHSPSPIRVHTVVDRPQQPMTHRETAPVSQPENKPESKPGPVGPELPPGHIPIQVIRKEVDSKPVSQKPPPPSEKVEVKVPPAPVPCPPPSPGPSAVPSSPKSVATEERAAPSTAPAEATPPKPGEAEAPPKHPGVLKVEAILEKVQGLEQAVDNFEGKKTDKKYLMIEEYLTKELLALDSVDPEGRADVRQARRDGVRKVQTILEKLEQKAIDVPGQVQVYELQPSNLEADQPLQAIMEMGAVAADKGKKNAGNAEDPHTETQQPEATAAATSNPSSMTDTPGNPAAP

Data set [2] addresses T1, BAG family molecular chaperone regulator 3. The data set is described as follows: Binding affinity to CM4 sensorchip immobilized glycosylated C-terminal His tagged human BAG3 transfected in HEK293T cells assessed as dissociation constant by SPR analysis. In a few lines:
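SPR single-cycle kinetics on CM4-immobilized HEK-293T-expressed BAG3-His. Increasing compound concentrations in PBS with 5% DMSO and 0.05% P20 were injected at 30 µL/min without regeneration between injections, with blank subtraction. Kd from steady-state analysis, reported as mean ± SEM and compared by Student t-test.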
(In general: SPR reads the build-up and loss of mass on a sensor chip optically.)

Data set [3] in a line: Cytotoxicity against PHA stimulated human PBMC cells assessed as cell growth inhibition incubated for 72 hrs by MTT assay. The format is toxicity, cell-based.
The nature of data set [4]: Cytotoxicity against resting human PBMC cells assessed as cell growth inhibition incubated for 72 hrs by MTT assay. The format is toxicity, cell-based. (Tetrazolium assays rely on reduction of a dye to a coloured formazan, in cell work by metabolically active cells.)
The target of data set [5] is T1, BAG family molecular chaperone regulator 3. Briefly: Binding affinity to C-terminal His tagged human BAG3 transfected in HEK293T cells assessed as intermolecular nuclear overhauser effect mediated protein magnetization at 125 uM by waterLOGSY experiment. The format is cell-based. The essentials:
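Ligand-observed NMR in 50 mM sodium phosphate pH 7.8, 150 mM NaCl, 0.04% NaN3, 1.3% DMSO-d6, 5% D2O. Compound at 125 µM with 5 µM BAG3-His (HEK-293T expressed, purified by IMAC and SEC), each also run without protein. WaterLOGSY used 240 scans, 1.5 s mixing and water inversion at 4.7 ppm. STD used 256 scans with protein saturation at 0.4 ppm.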

Data set [6] shares this target. Briefly: Binding affinity to CM4 sensorchip immobilized C-terminal His tagged human BAG3 transfected in HEK293T cells at 50 uM by SPR analysis. The essentials:
as §2

Active and inactive are the calls of the source. No cut-off for these calls is given here.

A word on the GI50: it is the concentration giving 50% growth inhibition. The Kd is the free concentration of one partner at which half of the binding sites on the other are occupied at equilibrium, for simple one-to-one binding.

For `CC(C(=O)N1CCOCC1)N1C(=O)S/C(=C\c2ccc(N3CCOCC3)cc2)C1=O` (racemic), the GI50 with RS4-11, with A549 and in the data set with HD-MB03 was over 100 µM each time. For the same molecule, the Activity in data set [1] is under 5 RU.

Take `CC(C(=O)N1CCCCC1)N1C(=O)S/C(=C\c2ccc(O)c(O)c2)C1=O` (racemic): the GI50 in the data set with RS4-11 is 8.6 µM; in the data set on A549 it was 29.4 µM; with HD-MB03, 13.9 µM. Besides, the dissociation constant Kd in [2] worked out at 150 µM. Besides, the Activity in data set [1] is over 5 RU.

As for `CCOC(=O)C(C)N1C(=O)S/C(=C\c2cc(Cl)c(O)c(Cl)c2)C1=O` (racemic), the GI50 in the data set on RS4-11 amounted to 47.2 µM; with A549 it was 72.5 µM; with HD-MB03, 45.6 µM. Further, the Activity in data set [1] was under 5 RU.

Consider `CCOC(=O)Cc1csc(Oc2ccc(O)cc2)n1`, for which the GI50 in the data set on RS4-11, in the data set on A549 and in the data set on HD-MB03 was over 100 µM each time. The Activity in data set [1] was under 5 RU.

For `CCOC(=O)CN1C(=O)S/C(=C\c2ccc(O)c(O)c2)C1=O`, the GI50 at 72 h in [3] and in data set [4] was over 100 µM throughout. Besides, the figures for the GI50 in the data set with RS4-11, with A549 and in the data set on HD-MB03 were 6.4 µM, 42.5 µM and 14.8 µM, respectively. Further, the Kd in data set [2] stood at 233 µM. The outcome in data set [5] was Active.

Take `CCOC(=O)C(C)N1C(=O)S/C(=C\c2ccc(Cl)c(O)c2)C1=O` (racemic): the GI50 in the data set with RS4-11 was 60.6 µM; with A549 it was over 100 µM; with HD-MB03, 5.26 µM. In addition, the Activity in data set [1] is under 5 RU.

`CCOC(=O)C(C)N1C(=O)S/C(=C\c2ccc3cn[nH]c3c2)C1=O` (racemic): the GI50 in the data set with RS4-11 was 17.8 µM; in the data set on A549, 57.5 µM; in the data set with HD-MB03, 26.3 µM. Also, in data set [1], the Activity is under 5 RU.

Turning to `CCOC(=O)C(C)N1C(=O)S/C(=C\c2ccc3[nH]cnc3c2)C1=O` (racemic), the GI50 is over 100 µM with RS4-11, over 100 µM in the data set with A549 and 42.5 µM in the data set with HD-MB03. Besides, the Kd in data set [2] was 198 µM. Moreover, in data set [1], the Activity was over 5 RU.

For `CCOC(=O)C(c1ccccc1)N1C(=O)S/C(=C\c2ccc(O)c(O)c2)C1=O` (racemic), the GI50 turned out to be 9.53 µM in the data set with RS4-11, 33.3 µM in the data set with A549 and 17.6 µM in the data set on HD-MB03. Also, the Kd in data set [2] was 366 µM. Further, the Activity in data set [1] is over 5 RU.

In the case of `CC(C(=O)N1CCOCC1)N1C(=O)S/C(=C\c2ccc(N3CCCC3)cc2)C1=O` (racemic), the concentration for 50% growth inhibition (GI50) in the data set on RS4-11 was 5.2 µM; with A549, 69 µM; with HD-MB03 it was 7.4 µM. In addition, the Activity in data set [1] was under 5 RU.

On to `CCOC(=O)C(C1CC1)N1C(=O)S/C(=C\c2ccc(O)c(O)c2)C1=O` (racemic), for which the figures for the concentration for 50% growth inhibition (GI50) in the data set with RS4-11, with A549 and in the data set on HD-MB03 were 6.83 µM, 28.1 µM and 15.5 µM, respectively. Further, the Kd in data set [2] worked out at 204 µM. Further, the Activity in [1] was over 5 RU.

Take `CCOC(=O)C(C)N1C(=O)S/C(=C\c2ccc3[nH]ncc3c2)C1=O` (racemic): the results for the GI50 in the data set with RS4-11, in the data set on A549 and in the data set on HD-MB03 were 50.5 µM, 68 µM and 28.3 µM, respectively. Moreover, the Activity in data set [1] is under 5 RU.

In the case of `O=C1OCCC1N1C(=O)S/C(=C\c2ccc(O)c(O)c2)C1=O` (stereo not drawn), the concentration for 50% growth inhibition (GI50) in the data set with RS4-11 was found to be 18.1 µM; in the data set with A549 it was 50.2 µM; with HD-MB03, 20.7 µM. The Activity in [1] was under 5 RU.

For `CC(C(=O)N1CCC2(CC1)OCCO2)N1C(=O)S/C(=C\c2ccc(O)c(O)c2)C1=O` (racemic), the GI50 in the data set with RS4-11 came to 13.4 µM; in the data set on A549, 44.1 µM; with HD-MB03, 31.4 µM. Besides, the Activity in [1] is under 5 RU.

In the case of `CCOC(=O)C(C)N1C(=O)S/C(=C\c2ccc(O)c(O)c2)C1=O` (racemic), the GI50 in the data set with RS4-11 was 5.1 µM; with A549 it was 32.5 µM; in the data set with HD-MB03 it was 25.3 µM. Besides, the Kd in data set [2] came out at 286 µM. Moreover, the Activity in data set [1] is over 5 RU.

As for `CCOC(=O)CN1C(=O)SC(Cc2ccc(O)c(O)c2)C1=O` (stereo not drawn), the GI50 in the data set with RS4-11 is 27.6 µM; in the data set with A549, over 100 µM; in the data set with HD-MB03, 49 µM. Besides, the result in data set [6] was inactive.

`O=C(CN1C(=O)S/C(=C\c2cc(Cl)c(O)c(Cl)c2)C1=O)N1CCOCC1`: the GI50 with RS4-11, with A549 and in the data set on HD-MB03 was over 100 µM throughout. In addition, the result in data set [6] was inactive.

For `CN(C)C(=O)CN1C(=O)S/C(=C\c2ccc(O)c(O)c2)C1=O`, the GI50 in the data set with RS4-11 worked out at 25.6 µM; in the data set on A549, 48.3 µM; in the data set on HD-MB03, 36.4 µM. In addition, the outcome in data set [6] was inactive.

Take `CCOC(=O)C(C)N1C(=O)S/C(=C\c2ccc3c(c2)NC(=O)CO3)C1=O` (racemic): the 50% growth inhibitory concentration (GI50) in the data set with RS4-11 was 28.1 µM; with A549, over 100 µM; in the data set on HD-MB03, 40.7 µM. In [6], the result was inactive.

With `O=C(O)CN1C(=O)S/C(=C\c2ccc(O)c(O)c2)C1=O`, the GI50 in the data set with RS4-11, in the data set on A549 and in the data set with HD-MB03 was over 100 µM throughout. Further, the result in [6] was inactive.

For `O=C(CN1C(=O)S/C(=C\c2ccc(O)c(O)c2)C1=O)N1CCOCC1`, the figures for the GI50 in the data set with RS4-11, in the data set with A549 and in the data set on HD-MB03 were 24.8 µM, 49.4 µM and 33.1 µM, respectively. Further, the Kd in [2] worked out at 152 µM. Moreover, in [1], the Activity was over 5 RU.

As to `CCOC(=O)C(C)N1C(=O)S/C(=C\c2ccc(F)c(O)c2)C1=O` (racemic), the GI50 in the data set with RS4-11, in the data set with A549 and in the data set with HD-MB03 was over 100 µM in each case. Besides, in data set [6], the result was inactive.

Take `CCOCCN1C(=O)S/C(=C\c2ccc(O)c(O)c2)C1=O`: the GI50 in the data set with RS4-11 is 6.1 µM; with A549, 34.3 µM; in the data set with HD-MB03, 17.8 µM. Moreover, the result in [6] was inactive.

With `CCOC(=O)C(CC)N1C(=O)S/C(=C\c2ccc(O)c(O)c2)C1=O` (racemic), the GI50 in the data set with RS4-11 was determined as 5.13 µM; with A549, 29.3 µM; in the data set with HD-MB03, 11.7 µM. The Activity in data set [1] is over 5 RU.

For `CS(=O)(=O)Nc1ccc(/C=C2\SC(=O)N(CC(=O)N3CCOCC3)C2=O)cc1`, the GI50 in the data set on RS4-11 is 12.4 µM; with A549, 47.7 µM; in the data set on HD-MB03, 47.4 µM. In addition, the result in data set [6] was inactive.

For `CCOC(=O)C(C)N1C(=O)N/C(=C\c2ccc(O)c(O)c2)C1=O` (racemic), the GI50 came to 11.9 µM in the data set on RS4-11, 54.1 µM in the data set with A549 and 16.9 µM in the data set with HD-MB03. The result in [6] was inactive.
